Source: PubChem (several laboratories)
STAT1 act – STAT1 signaling activators, primary screen, cell-based, HTS, luciferase reporter; hit rate 2.6% among 200,000; NIH 3T3 STAT1-luciferase reporter, IFN-gamma, luminescence; 100% = IFN-gamma alone, no compound; activation (% of control), % at 5.5 µM;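 active = activation above the screen-wide mean activation plus 3 SD, cut at about 130% in these data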;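 note: raw ratio to IFN-gamma control signal so 100% means no change and 0% no light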
STAT1 blocker – STAT1 signaling inhibitors, primary screen, cell-based, HTS, luciferase reporter. NIH 3T3 STAT1-luciferase reporter, IFN-gamma, luminescence. inhibition, % at 5.5 µM. hit rate 0.35% among 200,000;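 active = inhibition above a set limit, the mean inhibition across all tested compounds plus 3 SD, cut at about 34% in these data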;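 note: 0% = IFN-gamma with DMSO and 100% = IFN-gamma with 300 µM nifuroxazide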
STAT3 blocker – IL-6 driven STAT3 reporter inhibitors, primary screen, U3A cells, luciferase, luminescence, MLSCN library. inhibition, % at 5.5 µM. hit rate 0.89% among 190,000. IL-6 STAT3-luciferase reporter; host cell line lacks STAT1;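 active = inhibition above the mean inhibition across all screened compounds plus 3 SD, cut at about 44% in these data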;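 note: 0% = DMSO only wells and 100% = 100 µM nifuroxazide control wells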
STAT3 activator – IL-6 driven STAT3 reporter potentiators, primary screen, U3A cells, luciferase, luminescence, MLSCN library. IL-6 STAT3-luciferase reporter; 100% = signal with IL-6 EC80 alone. activation (% of control), % at 5.6 µM. hit rate 0.91% among 190,000;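 active = activation above the screen-wide mean of compound activation plus 3 SD, cut at about 130% in these data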;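 note: 0% = background luminescence of wells with medium and substrate only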
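Test system: Human STAT1-deficient U3A cells with stable STAT3-luciferase reporter | Also added: Interleukin-6, 33 ng/mL | Timing: Compound pre-incubation 1 h before IL-6, then 6 h stimulation at 37 °C | Technique: Luciferase reporter luminescence | Read-out: Percent of IL-6-only median luminescence | Benchmarks: IL-6-only wells as 100% reference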
NF-kB expr up – activators of NF-kB expression in neurons, primary screen, cell-based, HTS. human neuronal cells, NF-kB reporter expression; active compounds read high. fold change at 12.5 µM. hit rate 1.6% among 190,000. AID 1239, 2008; in the data active = fold change above about 3.3
APP 5'UTR act – activators of APP 5'UTR luciferase reporter, primary screen, SH-SY5Y cells; SH-SY5Y APP 5'UTR luciferase reporter, luminescence; zero percent = DMSO vehicle wells; activation, % at 2 µM; hit rate 1% among 190,000;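 active = activation above a set limit, based on mean plus 3 SD of controls, cut at about 140% in these data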
* = called active by the depositor; · = no result shown. A selection: hits, their analogues and other compounds. The true share with any hit is near 4.9%.

SMILES | STAT1 act | STAT1 blocker | STAT3 blocker | STAT3 activator | NF-kB expr up | APP 5'UTR act
CC(=O)c1ccc(-c2nc3ccccc3n2C)o1 | 129.6* | -32.4 | 15.2 | 90.3 | 2.21 | 39.6
Cc1ccc(Cn2c(=N)n(CC(=O)c3ccccc3)c3ccccc32)cc1 | 84.8 | 14.4 | 11.2 | 93.2 | 1.1 | -4.9
O=C(Nc1cccnc1)c1ccc(-c2ccc(Cl)cc2)o1 | 126.8 | -30.1 | 8.1 | 94.5 | 1.88 | 30.1
Cc1ccc(-c2cc(-c3cccc(F)c3)n[nH]2)c(O)c1 | 104.2 | -4.5 | -30.3 | 126.6 | 9.62* | 215.4*
N#CCCN1CCN(C2=NC(=O)/C(=C\c3cccs3)S2)CC1 | 113.5 | -15.1 | 8.2 | 95.0 | 1.47 | -2.4
O=Cc1ccc(OCc2nnsc2Cl)cc1 | 107.5 | -8.7 | -2.8 | 104.2 | 1.23 | -14.0
Clc1ccc(OCCSc2ncccn2)c(Br)c1 | 143.5* | -51.9 | 14.4 | 91.8 | 0.99 | 174.2*
CCOC(=O)N/N=C(/C)c1cccc(-n2cnnn2)c1 | 95.5 | 4.2 | 15.9 | 95.8 | 0.96 | 0.8
C/C(=N\Nc1nc(-c2cc(C)ccc2C)cs1)c1cc2ccccc2oc1=O | 92.2 | 8.8 | -1.4 | 99.3 | 1.01 | -15.6
c1ccc2oc(-c3csc(NCC4CCCO4)n3)cc2c1 (stereo not drawn) | 147.7* | -51.8 | 26.6 | 81.1 | 9.07* | 168.8*
c1ccc(-c2noc(C3CCCCC3)n2)nc1 | 130.8* | -33.7 | 11.7 | 93.8 | 2.67 | 101.3
O=C(COC(=O)CNS(=O)(=O)c1ccc(F)c(F)c1F)Nc1ccc(OC(F)F)cc1 | 82.8 | 19.3 | -0.5 | 100.4 | 1 | -7.9
COCC(=O)Nc1nc2ccc(C)cc2s1 | 128.0 | -30.3 | 22.2 | 84.4 | 3.74* | 94.8
Cc1ccc2nc(SCC(=O)N3CCOCC3)[nH]c2c1 | 131.7* | -34.7 | 3.3 | 102.1 | 2.6 | 80.3
CCOc1ccc(C(=O)Nc2cc(NC(=O)c3ccc(OCC)c(Cl)c3)cc(C(=O)O)c2)cc1Cl | 100.9 | -2.8 | 4.2 | 106.0 | 3.68* | 13.1
Cc1cccc(C(=O)NCC(=O)OCC(=O)c2cc(C)n(CC3CCCO3)c2C)c1 (stereo not drawn) | 105.3 | -5.5 | -1.4 | 100.9 | 0.54 | 58.1
CCC(CC)c1nnc(NC(=O)CCNC(=O)c2ccccc2Cl)s1 | 99.3 | 0.6 | -3.0 | 107.9 | 1.07 | -3.9
O=C(Nc1ccc(NC(=O)c2ccco2)nc1)c1cccnc1 | 134.2* | -36.9 | 21.6 | 84.4 | 2.38 | 78.8
CC(C)c1ccc2c(c1)C1(NN=C(c3ccccc3)S1)C(=O)N2 (stereo not drawn) | 128.7* | -35.7 | -10.5 | 110.0 | 1.73 | 132.9
CCS(=O)(=O)N1CCC(C(=O)O)CC1 | 101.1 | -1.1 | 9.4 | 92.3 | 1.16 | 5.6
Cc1[nH]n(-c2cccc(Cl)c2)c(=O)c1C=NCc1ccco1 | 128.5 | -32.4 | 29.3 | 76.6 | 6.74* | 144.6*
CCOc1ccc(NC(=O)c2cnccn2)cc1 | 126.4 | -22.6 | 33.3 | 73.3 | 3.28 | 149.6*
CCc1ccc2nc3nc(C)cc(C)c3c(N)c2c1 | 135.8* | -39.0 | -5.3 | 109.1 | 1.69 | 18.0
COC(=O)c1sccc1NC(=O)c1ccccc1 | 107.8 | -8.7 | 8.3 | 97.5 | 1.11 | 8.2
CNC(=O)c1sc(-c2ccccc2)nc1C | 109.8 | -10.6 | 13.8 | 93.0 | 1.57 | 18.7
SMILES | STAT1 act | STAT1 blocker | STAT3 blocker | STAT3 activator | NF-kB expr up | APP 5'UTR act
Cc1[nH]c2ccccc2c1/C=N/NC(=O)Nc1ccccc1 | 131.1* | -30.9 | -49.4 | 147.6* | 1.09 | 48.7
CN(CC1CCOCC1)C(=O)CC1C(=O)NCCN1Cc1cccc(Oc2ccccc2)c1 (stereo not drawn) | 98.5 | 0.1 | 14.9 | 90.7 | 1.22 | 21.9
Cc1c(OCc2ccc([N+](=O)[O-])cc2)ccc2c3c(c(=O)oc12)CCC3 | 108.2 | -6.2 | -8.7 | 104.8 | 0.87 | 192.2*
COc1ccc2c(c1)CCc1c(C(=O)N3CCCCCC3)noc1-2 | 136.2* | -40.0 | 5.7 | 97.6 | 3.4* | 129.9
Nc1cccn2c(-c3ccc(Cl)cc3)cnc12 | 128.1 | -29.2 | -16.6 | 114.1 | 8.47* | 138.4*
Cc1nc2ccc(NC(=O)c3cccc(S(=O)(=O)N4CC(C)OC(C)C4)c3)cc2s1 (stereo not drawn) | 93.6 | 7.0 | 6.2 | 94.9 | 0.64 | 2.7
CC(C)OC(=O)CC1C(=O)NCCN1C(=S)NC(=O)c1ccc(F)cc1 (stereo not drawn) | 97.5 | 1.8 | 19.6 | 91.8 | 1.08 | 1.3
COc1ccc(OC(=O)c2cnn(-c3ccccc3)c2C)cc1 | 150.5* | -54.6 | 4.3 | 96.6 | 5.93* | 105.6
Cc1cccc(N2CCN(C(=O)/C=C/c3cccs3)CC2)c1C | 108.8 | -9.6 | 11.7 | 96.9 | 1.13 | -3.5
O=S(=O)(NCc1ccccc1Cl)c1cccs1 | 99.1 | 0.2 | 20.5 | 91.1 | 1.38 | 22.7
CCSc1nc2c([nH]c3ccccc32)c(=O)n1C | 101.5 | -1.7 | -8.0 | 110.5 | 1 | -1.1
Cc1[nH]c2ccccc2c1C(=O)CSC(=S)N(C)C | 129.7* | -33.3 | 3.6 | 98.9 | 1.57 | 27.1
Cc1ccc(SCc2nn(C)c(Cl)c2C=O)cc1 | 114.0 | -16.4 | 4.7 | 99.0 | 1.11 | 11.8
Cc1ccnc(NC(=S)NC(=O)c2ccco2)c1 | 130.1* | -33.4 | 9.2 | 100.8 | 4.66* | 149.0*
CN(C)N1C(N)=C(C#N)C(c2cccs2)C2=C1CC(C)(C)CC2=O (stereo not drawn) | 95.5 | 5.5 | -0.2 | 100.7 | 1.06 | -5.0
C/C(=N\NC(=O)c1ccccc1)c1ccc2c(c1)OCO2 | 117.0 | -18.5 | -6.6 | 112.7 | 2.07 | 45.0
Cc1cc(OC(=O)c2c(F)cc(F)cc2F)nc(C)n1 | 104.5 | -5.2 | 8.0 | 96.7 | 1.26 | -15.7
CC(C)C(O)(C#CCN1CCCCC1)C(C)C | 96.1 | 4.3 | -4.5 | 99.5 | 1.05 | 20.0
O=C(Nc1cnc2ccccn2c1=O)c1ccc(Cl)cc1 | 130.0* | -33.3 | -8.0 | 109.3 | 2.39 | 18.7
O=C1CC(/C=C/c2ccncc2)=Nc2ccccc2N1 | 103.1 | -3.5 | 3.3 | 98.9 | 2.61 | -1.2
Fc1ccc(C2CCCN2Cc2nc(Cc3ccccc3)no2)cc1 (stereo not drawn) | 94.6 | 3.8 | -1.6 | 104.4 | 1.2 | 9.2
Clc1ccc2oc(-c3ccccc3)cc(=NCCCN3CCOCC3)c2c1 | 146.6* | -51.5 | 8.0 | 94.7 | 1.81 | 70.1
Cc1ccc(C(=O)Nc2ccnc(-c3cccnc3)n2)cc1 | 120.0 | -23.2 | 14.6 | 88.8 | 1.44 | 21.1
Cc1ccc(C)c2[nH]c(=O)c(C(c3nnnn3C(C)(C)C)N3CC=C(c4ccc(F)cc4)CC3)cc12 (stereo not drawn) | 69.2 | 34.7* | -10.2 | 106.4 | 0.88 | -0.1
COc1ccc2c(c1)oc(=O)c1ccccc12 | 117.7 | -20.5 | 11.3 | 91.9 | 1.52 | 14.1
CCN(CC)c1ccc(C(=O)n2cnc3ccccc32)cc1 | 129.6* | -30.0 | -5.1 | 110.1 | 3.13 | 23.5
CCOC(=O)Cc1csc(NC(=O)CC)n1 | 95.5 | 4.9 | 10.2 | 94.5 | 1.13 | -22.7
